BaF3 tox = reduces parental Ba/F3 cell viability, JAK2V617F counter-screen; CellTiter-Glo ATP luminescence; actives 1.1% (n = 220,000); AID 1486; inhibition, % at 5.6 µM;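 active means inhibition above a per-campaign cutoff, the mean inhibition of all tested compounds plus 3 SD, cut at about 27% in these data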
b-catenin transl = modulators of beta-catenin nuclear translocation; AID 1665; HeLa beta-catenin nuclear translocation, immunofluorescence imaging; nuclear translocation activity, % at 5 µM; actives 0.3% (n = 190,000);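 active means nuclear translocation activity above 50% at 5 µM, with a well cell count of 50 or more; inconclusive means wells under 50 cells across six images, flagged as toxic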;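 further: per-cell ratio of nuclear to cytoplasmic median beta-catenin stain intensity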
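Test system: human HeLa cells, endogenous beta-catenin. Times: 24 h compound exposure, 37°C. Measured by: beta-catenin immunofluorescence imaging with DAPI.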
Ba/F3 V617F tox = loss of viability in JAK2V617F-driven Ba/F3 cells | Ba/F3 EpoR-JAK2V617F viability, ATP luminescence | inhibition, % at 5.6 µM | actives 1.1% (n = 220,000) | AID 1446;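 active means inhibition above the campaign mean plus 3 SD over all tested compounds, cut at about 24% in these data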;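 further: cytokine-independent growth of Ba/F3 cells driven by EpoR plus mutant JAK2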
APP 5UTR inh = APP translation inhibition; SH-SY5Y APP 5'UTR-luciferase reporter, luminescence; inhibition, % at 2 µM; actives 0.82% (n = 190,000);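 active means inhibition above a set limit, derived from the sample mean plus 3 SD, cut at about 45% in these data; inconclusive means one replicate passes the limit while the other fails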
MT stabilize HCS = stabilizes microtubules in HeLa cells; HeLa tubulin immunostaining HCS, 24 h; share of cells brighter than vehicle mean+2SD; % tubulin-high responders, % at 10 µM; actives 0.83% (n = 200,000);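 active means plate Z-score above 3 for both tubulin-high and condensed-nucleus cell shares, with cell loss under 80%, at 10 µM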;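 further: anti alpha tubulin signal scored within the nucleus-defined area of each cell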
Lmaj promast = Leishmania major promastigote growth inhibition | Leishmania major promastigotes, resazurin fluorescence viability | inhibition, % at 10 µM | actives 9% (n = 200,000) | AID 1063; in the data active means inhibition above about 50%;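 further: promastigotes grown with compound for 44 hours at 28 °C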
BaF3 parental 2 = parental Ba/F3 viability inhibition for JAK2V617F counter-screen; shares compounds with Ba/F3 V617F tox; CellTiter-Glo luminescence; cells kept alive by added IL-3; inhibition, % at 5.6 µM; actives 31% (n = 580); AID 1520;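 active means cell growth inhibition above the hit limit set in the earlier mutant JAK2 cell screen, cut at about 27% in these data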
JAK2V617F conf = confirmation: loss of viability in JAK2V617F-dependent Ba/F3 cells | shares compounds with Ba/F3 V617F tox | Ba/F3 EpoR-JAK2V617F viability, CellTiter-Glo luminescence | inhibition, % at 5.6 µM | actives 66% (n = 580);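 active means mean inhibition above the hit cutoff derived in the earlier primary screen, cut at about 25% in these data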;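 further: higher means lower luminescence from reduced cell ATP and viability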
Large screens that a line does not name were inactive (follow-up assays come after a bar, where shown). Hits are enriched below; roughly 9.6% of the tested compounds scored in any of these assays.

CC(=O)n1cc(N(C(=O)CCl)c2ccc([N+](=O)[O-])cc2)c2ccccc21	Ba/F3 V617F tox 63 (no result: APP 5UTR inh, MT stabilize HCS, Lmaj promast) | BaF3 parental 2 46 | JAK2V617F conf 100
CC(=O)n1cc(N(C(=O)CCl)c2ccccc2)c2ccccc21	Ba/F3 V617F tox 96 (no result: APP 5UTR inh, MT stabilize HCS, Lmaj promast) | BaF3 parental 2 98 | JAK2V617F conf 99
COC(=O)/C=C/S(=O)(=O)c1ccc(NC(C)=O)cc1	Ba/F3 V617F tox 26, APP 5UTR inh 83 | BaF3 parental 2 inactive | JAK2V617F conf inactive
COc1ccc(NC(=O)/C(C#N)=C\c2cc(C)n(-c3ccc4c(c3)OCO4)c2C)cc1	Ba/F3 V617F tox 30, MT stabilize HCS 24 (no result: b-catenin transl) | BaF3 parental 2 73 | JAK2V617F conf 93
COc1ccccc1CC(=O)O/N=C(\N)Cc1cccc2ccccc12	Ba/F3 V617F tox 34 | BaF3 parental 2 inactive | JAK2V617F conf inactive
Cc1ccccc1C(=O)c1cccn1CC(=O)NC(C)c1ccc2c(c1)OCCO2 (configuration not stated)	none
CCc1ccc(NC(=O)c2noc3c2CCc2ccccc2-3)cc1	Ba/F3 V617F tox 61 (no result: b-catenin transl) | BaF3 parental 2 inactive | JAK2V617F conf inactive
CC(=O)Nc1cc(N=Cc2ccc(O)cc2O)c(Cl)cc1Cl	none
Cc1cccc(/C(N)=N/OC(=O)C23CC4CC(CC(C4)C2)C3)c1	none
CCN(CC)C(=O)C1CCN(Cc2cn(C)nc2-c2ccc(Oc3ccccc3)cc2)CC1	none
COc1ccccc1/C=C/CN1CCCC(CCC(=O)NCc2ccccc2F)C1 (configuration not stated)	none
CCCOc1ccc(C(=O)C(CN2CCOCC2)c2ccccc2)cc1 (configuration not stated)	b-catenin transl inconclusive, Ba/F3 V617F tox 46, Lmaj promast 100 | BaF3 parental 2 inactive | JAK2V617F conf 97
COc1ccccc1OCCNC(=O)Cc1ccc(Cl)c(Cl)c1	none
C1CCCCCC(=NNc2nn[nH]n2)CCCCC1	none (no result: APP 5UTR inh, MT stabilize HCS, Lmaj promast)
Fc1ccc(N2CCN(Cc3ccccn3)CC2)cc1	Ba/F3 V617F tox 63 | BaF3 parental 2 inactive | JAK2V617F conf inactive
COc1ccc(OCC(O)Cn2c(=N)n(Cc3ccccc3)c3ccccc32)cc1 (configuration not stated)	Ba/F3 V617F tox 68, Lmaj promast 101 | BaF3 parental 2 inactive | JAK2V617F conf 35
CCCCn1c(=N)n(CC(=O)c2ccc(Br)s2)c2ccccc21	Ba/F3 V617F tox 71 (no result: APP 5UTR inh, MT stabilize HCS, Lmaj promast) | BaF3 parental 2 inactive | JAK2V617F conf 60
COc1ccccc1CNC(=O)c1ccc(N2CCOCC2)c([N+](=O)[O-])c1	none
Cc1noc(C)c1C(=O)OCC(=O)c1cc(C)n(Cc2ccccc2Cl)c1C	none
CCOc1ccccc1N1CCN(Cc2cccc(OC)c2O)CC1	Ba/F3 V617F tox 40 (no result: b-catenin transl) | BaF3 parental 2 inactive | JAK2V617F conf inactive
O=S1(=O)C=C(Sc2nnc(-c3ccccc3)o2)c2ccccc21	Ba/F3 V617F tox 34, APP 5UTR inh 96 | BaF3 parental 2 94 | JAK2V617F conf 98
CCCCC(=O)NC(=S)Nc1ccc(S(=O)(=O)N2CCCC2)cc1	none
O=C(NC(NC1CCS(=O)(=O)C1)C(Cl)(Cl)Cl)c1ccc(Br)cc1 (configuration not stated)	Ba/F3 V617F tox 36 | BaF3 parental 2 inactive | JAK2V617F conf 24
Cc1cccc(-n2ccnc2CN2CCC(CO)(Cc3ccccc3)CC2)c1	none (no result: APP 5UTR inh, MT stabilize HCS, Lmaj promast)
Cc1c(NC(=O)CN2C(=O)NC(CCc3ccccc3)C2=O)c(=O)n(-c2ccccc2)n1C (configuration not stated)	none
O=C1C=CCC(/C=C/c2ccccc2)O1 (configuration not stated)	Ba/F3 V617F tox 46 (no result: b-catenin transl) | BaF3 parental 2 inactive | JAK2V617F conf 97
COc1ccc(Cl)c(Cn2c(NCc3ccco3)nc3c2c(=O)n(C)c(=O)n3C)c1	Ba/F3 V617F tox 37 | BaF3 parental 2 83 | JAK2V617F conf 62
CCOC(=O)c1c(C)sc2c1N(C(=O)CCl)c1cc(Cl)ccc1S2	Ba/F3 V617F tox 28, Lmaj promast 101 | BaF3 parental 2 58 | JAK2V617F conf 99
NC(=O)/C(=N\OC(=O)c1ccco1)c1nc(-c2ccc(Br)cc2)cs1	Ba/F3 V617F tox 31 | BaF3 parental 2 inactive | JAK2V617F conf 31
CCOc1ccc(CN(C)CC(=O)NCc2ccccc2)cc1	none (no result: APP 5UTR inh, MT stabilize HCS, Lmaj promast)
Oc1ccc(-c2nc3ccc4ccccc4c3c3c2CCC3)cc1O	Ba/F3 V617F tox 63 | BaF3 parental 2 53 | JAK2V617F conf 97
Cc1cccc(OCC(O)Cn2c(=N)n(Cc3ccccc3)c3ccccc32)c1 (configuration not stated)	Ba/F3 V617F tox 26 (no result: APP 5UTR inh, MT stabilize HCS, Lmaj promast) | BaF3 parental 2 inactive | JAK2V617F conf 32
COc1ccc(C)cc1NC(=O)NCc1ccccc1F	none
CSc1c(-c2ccccn2)c(N)nn1C(=O)C1CC1	none (no result: APP 5UTR inh, MT stabilize HCS, Lmaj promast)
COc1ccc(Cl)cc1C(=O)CSc1nnnn1C	none
COc1ccccc1N1CCN(CCOc2c(OC)cccc2OC)CC1	Ba/F3 V617F tox 26 (no result: b-catenin transl) | BaF3 parental 2 inactive | JAK2V617F conf inactive
CN1CCN(C(=S)NC(=O)c2ccc(S(=O)(=O)N3CCOCC3)cc2)CC1	none
CN1/C(=C\C(=O)CSc2nnc(NCc3ccccc3)s2)C(C)(C)c2ccccc21	Ba/F3 V617F tox 33 | BaF3 parental 2 inactive | JAK2V617F conf inactive
c1cc2c(cc1CN1CCOCC1)OCO2	none (no result: b-catenin transl)
Cc1cc(-n2c(C)cc(C(=O)CN3C(=O)NC4(CCCC4)C3=O)c2C)no1	none
COc1cc2c(cc1NC(=O)c1cccc([N+](=O)[O-])c1C)oc1ccccc12	Ba/F3 V617F tox 53 | BaF3 parental 2 inactive | JAK2V617F conf inactive
CC1(C)CC(=O)C(C=Nc2ccc(NC3=C(C#N)C(=O)CC(C)(C)C3)cc2)=C(O)C1	none
O=C(NC1CCCc2ccccc21)c1n[nH]c(=O)c2ccccc12 (configuration not stated)	Ba/F3 V617F tox 24 | BaF3 parental 2 inactive | JAK2V617F conf 42
O=C(C=C=Nc1ccccc1)C(=O)N=C=Cc1ccccc1	Ba/F3 V617F tox 68 (no result: APP 5UTR inh, MT stabilize HCS, Lmaj promast) | BaF3 parental 2 inactive | JAK2V617F conf 79
Cc1noc(C)c1CSc1nc2ccccc2c(=O)n1-c1ccccc1	Ba/F3 V617F tox 29, MT stabilize HCS 42 | BaF3 parental 2 33 | JAK2V617F conf 54
Nc1cccc2c1C(=O)N(CC(=O)NC13CC4CC(CC(C4)C1)C3)C2=O	none

Screening results: PubChem BioAssay, several laboratories
